Results from PMC11027041 (RSC Advances, 2024).

Experiments:
HDAC1 = HDAC1 (Homo sapiens, UniProt Q13547); assay: In vitro HDAC enzyme assay; assay type: biochemical; conditions: for inhibition at 0.5 µM: read-out: Inhibition% (inhibition rate, IR) against HDAC1, at a concentration of 500 nM
[1] = test system: melanoma cell line SK-MEL-2; assay: Cell viability assay; assay type: cell-based; conditions: Homo sapiens, SK-MEL-2, 72 h, read-out: Antiproliferative IC50 SK-MEL-2
[2] = test system: normal bone marrow cells HS-5; assay: Cell viability assay; assay type: cell-based; conditions: 72 h, read-out: Antiproliferative IC50 HS-5
Procedure, shortened: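 Cells grown in IMDM with 20% FBS, 100 U per mL penicillin and 100 μg per mL streptomycin, then plated in 96-well format. Test compound exposure was 72 h. Alamar blue solution (1 mM, as added) was then applied for a further 5–6 h, and […] was read at 530/590 nm. Data were normalized to vehicle, as means of three independent measurements (standard errors <20%), and IC50 was calculated.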

[3] = test system: colon cancer cell line HCT-116; assay: Cell viability assay; assay type: cell-based; conditions: Homo sapiens, HCT-116, 72 h, read-out: Antiproliferative IC50 HCT116

HDAC1, sequence (Q13547 whole entry): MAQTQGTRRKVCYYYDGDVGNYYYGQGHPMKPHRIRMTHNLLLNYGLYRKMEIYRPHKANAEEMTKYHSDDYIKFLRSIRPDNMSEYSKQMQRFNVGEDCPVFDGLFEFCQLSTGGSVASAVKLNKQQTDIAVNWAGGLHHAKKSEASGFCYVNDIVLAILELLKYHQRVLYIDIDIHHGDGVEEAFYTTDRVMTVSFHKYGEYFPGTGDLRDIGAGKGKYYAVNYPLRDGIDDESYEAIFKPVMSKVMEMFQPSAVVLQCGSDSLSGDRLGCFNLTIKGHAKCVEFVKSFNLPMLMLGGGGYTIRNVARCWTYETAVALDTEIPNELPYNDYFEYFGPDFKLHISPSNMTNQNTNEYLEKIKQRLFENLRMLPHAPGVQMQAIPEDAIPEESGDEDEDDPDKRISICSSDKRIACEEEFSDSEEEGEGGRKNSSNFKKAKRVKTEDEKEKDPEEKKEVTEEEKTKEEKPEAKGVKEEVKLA

`COc1ccc(CN2Cc3[nH]c4ccccc4c3C[C@H]2C(=O)NCCCCCCC(=O)NO)cc1` [Compound 9a, (S)-N-(7-(Hydroxyamino)-7-oxoheptyl)-2-(4-methoxybenzyl)-2,3,4,9-tetrahydro-1H-pyrido[3,4-b]indole-3-carboxamide] gave an inhibition at 0.5 µM (HDAC1; duplicate) of 31.8%.
`O=C(CCCCCCNC(=O)[C@@H]1Cc2c([nH]c3ccccc23)[C@@H](C2CC2)N1)NO` [Compound 9i, (1R,3S)-1-Cyclopropyl-N-(7-(hydroxyamino)-7-oxoheptyl)-2,3,4,9-tetrahydro-1H-pyrido[3,4-b]indole-3-carboxamide] was tested, and the inhibition at 0.5 µM (HDAC1; duplicate) was 77.3%.
`COc1ccc(CN2[C@H](C)c3[nH]c4ccccc4c3C[C@H]2C(=O)NCCCCCCC(=O)NO)cc1` [Compound 9f, (1R,3S)-N-(7-(Hydroxyamino)-7-oxoheptyl)-2-(4-methoxybenzyl)-1-methyl-2,3,4,9-tetrahydro-1H-pyrido[3,4-b]indole-3-carboxamide] gave an inhibition at 0.5 µM (HDAC1; duplicate) of 40.8%.
For `COc1ccc(CN2[C@@H](C(=O)NCCCCCCC(=O)NO)Cc3c([nH]c4ccccc34)[C@@H]2C)cc1` [Compound 13f, (1S,3R)-N-(7-(Hydroxyamino)-7-oxoheptyl)-2-(4-methoxybenzyl)-1-methyl-2,3,4,9-tetrahydro-1H-pyrido[3,4-b]indole-3-carboxamide], the IC50 [1] was 5.7 ± 0.12 µM, the IC50 [2] was > 50 µM and the IC50 (HDAC1) was 0.0224 ± 0.00084 µM. For the same molecule, the inhibition at 0.5 µM (HDAC1; duplicate) was 91.4% and the IC50 [3] was 4.22 ± 0.12 µM.
`O=C(CCCCCCNC(=O)c1cnc(N(c2ccccc2)c2ccccc2)nc1)NO` [ACY-1215, reference compound] showed an IC50 [1] of 4.5 ± 0.14 µM and an IC50 [3] of 3.87 ± 0.11 µM.
With `COc1ccc([C@@H]2N[C@@H](C(=O)NCCCCCCC(=O)NO)Cc3c2[nH]c2ccccc32)cc1` [Compound 13c, (1S,3R)-N-(7-(Hydroxyamino)-7-oxoheptyl)-1-(4-methoxyphenyl)-2,3,4,9-tetrahydro-1H-pyrido[3,4-b]indole-3-carboxamide] the IC50 (HDAC1) was 0.047 ± 0.00125 µM, the “Inhibition% (inhibition rate, IR) against HDAC1” value (HDAC1; at a concentration of 500 nM, duplicate, 0.5 µM) was 81.6% and the inhibition at 0.5 µM (HDAC1; duplicate) was 66%.
For `COc1ccc(CN2[C@H](C)c3[nH]c4ccccc4c3C[C@H]2C(=O)NCCCCCC(=O)NO)cc1` [Compound 9e, (1R,3S)-N-(6-(Hydroxyamino)-6-oxohexyl)-2-(4-methoxybenzyl)-1-methyl-2,3,4,9-tetrahydro-1H-pyrido[3,4-b]indole-3-carboxamide], the inhibition at 0.5 µM (HDAC1; duplicate) was 58.1%.
For `COc1ccc([C@H]2N[C@H](C(=O)NCCCCCC(=O)NO)Cc3c2[nH]c2ccccc32)cc1` [Compound 9b, (1R,3S)-N-(6-(Hydroxyamino)-6-oxohexyl)-1-(4-methoxyphenyl)-2,3,4,9-tetrahydro-1H-pyrido[3,4-b]indole-3-carboxamide], the inhibition at 0.5 µM (HDAC1; duplicate) was 23.2%.
`COc1ccc([C@@H]2N[C@@H](C(=O)NCCCCCCC(=O)NO)Cc3c2[nH]c2ccccc32)cc1OC` [Compound 13j, (1S,3R)-1-(3,4-Dimethoxyphenyl)-N-(7-(hydroxyamino)-7-oxoheptyl)-2,3,4,9-tetrahydro-1H-pyrido[3,4-b]indole-3-carboxamide] showed an inhibition at 0.5 µM (HDAC1; duplicate) of 72.5%.
For `O=C(CCCCCCNC(=O)[C@H]1Cc2c([nH]c3ccccc23)[C@H](C2CC2)N1Cc1ccccc1)NO` [Compound 13g, (1S,3R)-2-Benzyl-1-cyclopropyl-N-(7-(hydroxyamino)-7-oxoheptyl)-2,3,4,9-tetrahydro-1H-pyrido[3,4-b]indole-3-carboxamide], the IC50 [1] was 3.16 ± 0.08 µM, the IC50 [2] was > 50 µM and the IC50 (HDAC1) was 0.0104 ± 0.00065 µM. The inhibition at 0.5 µM (HDAC1; duplicate) was 98.2% and the IC50 [3] was 3.2 ± 0.09 µM.
`O=C(CCCCCNC(=O)[C@H]1Cc2c([nH]c3ccccc23)[C@H](c2ccc(Cl)cc2)N1)NO` [Compound 13h, (1S,3R)-1-(4-Chlorophenyl)-N-(6-(hydroxyamino)-6-oxohexyl)-2,3,4,9-tetrahydro-1H-pyrido[3,4-b]indole-3-carboxamide] showed an inhibition at 0.5 µM (HDAC1; duplicate) of 51.3%.
Work on `COc1ccc(CN2Cc3[nH]c4ccccc4c3C[C@@H]2C(=O)NCCCCCCC(=O)NO)cc1` [Compound 13a, (R)-N-(7-(Hydroxyamino)-7-oxoheptyl)-2-(4-methoxybenzyl)-2,3,4,9-tetrahydro-1H-pyrido[3,4-b]indole-3-carboxamide] yielded an inhibition at 0.5 µM (HDAC1; duplicate) of 44.3%.
`COc1ccc([C@H]2N[C@H](C(=O)NCCCCCCC(=O)NO)Cc3c2[nH]c2ccccc32)cc1` [Compound 9c, (1R,3S)-N-(7-(Hydroxyamino)-7-oxoheptyl)-1-(4-methoxyphenyl)-2,3,4,9-tetrahydro-1H-pyrido[3,4-b]indole-3-carboxamide] gave an inhibition at 0.5 µM (HDAC1; duplicate) of 41.3%.
Work on `COc1ccc([C@@H]2N[C@@H](C(=O)NCCCCCC(=O)NO)Cc3c2[nH]c2ccccc32)cc1` [Compound 13b, (1S,3R)-N-(6-(Hydroxyamino)-6-oxohexyl)-1-(4-methoxyphenyl)-2,3,4,9-tetrahydro-1H-pyrido[3,4-b]indole-3-carboxamide] yielded an inhibition at 0.5 µM (HDAC1; duplicate) of 49.2%.
`O=C(CCCCCNC(=O)[C@@H]1Cc2c([nH]c3ccccc23)[C@@H](c2ccccc2)N1)NO` [Compound 9d, (1R,3S)-N-(6-(Hydroxyamino)-6-oxohexyl)-1-phenyl-2,3,4,9-tetrahydro-1H-pyrido[3,4-b]indole-3-carboxamide] was tested, and the inhibition at 0.5 µM (HDAC1; duplicate) was 39.6%.
`O=C(CCCCCCNC(=O)[C@H]1Cc2c([nH]c3ccccc23)[C@H](c2ccc(Cl)cc2)N1)NO` [Compound 13i, (1S,3R)-1-(4-Chlorophenyl)-N-(7-(hydroxyamino)-7-oxoheptyl)-2,3,4,9-tetrahydro-1H-pyrido[3,4-b]indole-3-carboxamide] was tested, and the IC50 [1] was 7.84 ± 0.26 µM, the IC50 [2] was > 50 µM and the inhibition at 0.5 µM (HDAC1; duplicate) was 66%. It also gave an IC50 [3] of 7.55 ± 0.18 µM.
`O=C(CCCCCCNC(=O)[C@@H]1Cc2c([nH]c3ccccc23)[C@@H](c2ccc(Cl)cc2)N1)NO` [Compound 9g, (1R,3S)-1-(4-Chlorophenyl)-N-(7-(hydroxyamino)-7-oxoheptyl)-2,3,4,9-tetrahydro-1H-pyrido[3,4-b]indole-3-carboxamide] showed an inhibition at 0.5 µM (HDAC1; duplicate) of 65.4%.
For `COc1ccc([C@H]2N[C@H](C(=O)NCCCCCCC(=O)NO)Cc3c2[nH]c2ccccc32)cc1OC` [Compound 9h, (1R,3S)-1-(3,4-Dimethoxyphenyl)-N-(7-(hydroxyamino)-7-oxoheptyl)-2,3,4,9-tetrahydro-1H-pyrido[3,4-b]indole-3-carboxamide], the inhibition at 0.5 µM (HDAC1; duplicate) was 46.5%.
In the case of `COc1ccc(CN2[C@@H](C(=O)NCCCCCC(=O)NO)Cc3c([nH]c4ccccc34)[C@@H]2C)cc1` [Compound 13e, (1S,3R)-N-(6-(Hydroxyamino)-6-oxohexyl)-2-(4-methoxybenzyl)-1-methyl-2,3,4,9-tetrahydro-1H-pyrido[3,4-b]indole-3-carboxamide], the IC50 [1] is reported as 9.65 ± 0.46 µM, the IC50 [2] is reported as > 50 µM and the IC50 (HDAC1) is reported as 0.0536 ± 0.0025 µM. It also gave an inhibition at 0.5 µM (HDAC1; duplicate) of 84.8% and an IC50 [3] of 8.34 ± 0.24 µM.
